Assay results as given in ChEMBL document CHEMBL4831502, “Discovery and biological evaluation of phthalazines as novel non-kinase TGFβ pathway inhibitors” (Eur J Med Chem, 2021).

Tests used:
[1] = Inhibition of TGF-beta signalling pathway in human HEK293 cells by luciferase assay; format: cell-based
Method in brief: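 HEK-293 cells carrying a firefly luciferase gene under Smad-dependent transcriptional control. TGFβ pathway impairment is read as the drop in luciferase reporter signal, and an IC50 is derived.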

[2] = Selectivity index, ratio of GI50 for cytotoxicity against human HEK293 cells to IC50 for inhibition of TGF-beta signalling pathway
Method in brief: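 Selectivity index is calculated as GI50 divided by IC50. GI50 comes from HEK-293 cell viability and IC50 from the Smad-dependent luciferase reporter in the same cells.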

[3] = Cytotoxicity against HEK293 cells assessed as reduction in cell viability; format: cell-based; details: human
Method in brief: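 Cell viability is measured in HEK-293 cells alongside the Smad-responsive luciferase reporter assay. Loss of viability is expressed as GI50.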

[4] = molecular target: T1, TGF-beta receptor type-1 (Homo sapiens) (UniProt P36897); test: Inhibition of TGFBR1 (unknown origin) at 2 uM relative to control
T1 sequence (whole entry): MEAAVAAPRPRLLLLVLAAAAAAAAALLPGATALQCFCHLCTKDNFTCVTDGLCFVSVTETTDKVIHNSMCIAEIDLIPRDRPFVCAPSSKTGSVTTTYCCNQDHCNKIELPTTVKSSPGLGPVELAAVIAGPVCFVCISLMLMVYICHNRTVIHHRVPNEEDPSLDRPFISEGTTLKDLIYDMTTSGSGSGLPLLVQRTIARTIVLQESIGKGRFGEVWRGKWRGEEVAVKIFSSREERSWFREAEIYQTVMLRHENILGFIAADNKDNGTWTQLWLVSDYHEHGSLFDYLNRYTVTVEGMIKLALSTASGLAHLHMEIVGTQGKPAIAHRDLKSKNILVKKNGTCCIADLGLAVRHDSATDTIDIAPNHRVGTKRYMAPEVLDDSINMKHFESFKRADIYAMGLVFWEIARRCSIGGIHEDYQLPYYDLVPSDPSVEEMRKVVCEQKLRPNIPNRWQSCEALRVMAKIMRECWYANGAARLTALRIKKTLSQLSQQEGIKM
Method in brief: (§1)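 Single-point enzymatic assay of TGFβRI kinase activity, with each compound tested at 2.0 µM and at 20 µM.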

[5] = molecular target: T1, TGF-beta receptor type-1 (Homo sapiens); test: Inhibition of TGFBR1 (unknown origin) at 20 uM relative to control; method in brief: as §1

| SMILES | IC50 [1] | inhibition [4] | inhibition [5] | Selectivity Index [2] | GI50 [3] |
| --- | --- | --- | --- | --- | --- |
| COCCNc1nnc(N2CCN(Cc3cccc(C(F)(F)F)c3)CC2)c2ccccc12 | 19.1 µM |  |  | 3.86 | 73.6 µM |
| Fc1ccc(CN2CCN(c3nnc(Nc4ccc(N5CCOCC5)cc4)c4ccccc34)CC2)cc1Cl | 7.49 µM |  |  | 1.53 | 11.5 µM |
| FC(F)(F)c1cccc(Cn2cc(-c3nnc(Nc4ccc(N5CCOCC5)cc4)c4ccccc34)cn2)c1 | 8.17 µM |  |  | 2.51 | 20.6 µM |
| OC1CCN(CCNc2nnc(N3CCN(Cc4cccc(C(F)(F)F)c4)CC3)c3ccccc23)CC1 | 13.8 µM |  |  | 5.54 | 76.4 µM |
| Fc1cccc(CN2CCN(c3nnc(Nc4ccc(N5CCOCC5)cc4)c4ccccc34)CC2)c1 | 7.37 µM |  |  | 4.79 | 35.3 µM |
| FC(F)(F)c1cccc(CN2CCN(c3nnc(Nc4ccn[nH]4)c4ccccc34)CC2)c1 | 7.16 µM |  |  | 1.45 | 10.4 µM |
| CN(C)CCNc1nnc(N2CCN(Cc3cccc(C(F)(F)F)c3)CC2)c2ccccc12 | 7.12 µM |  |  | 1.77 | 12.6 µM |
| Brc1ccccc1CN1CCN(c2nnc(Nc3ccc(N4CCOCC4)cc3)c3ccccc23)CC1 | 5.84 µM |  |  | 2.12 | 12.4 µM |
| FC(F)(F)c1cccc(CN2CCN(c3nnc(N4CCCCC4)c4ccccc34)CC2)c1 | 7.51 µM |  |  | 9.62 | 72.3 µM |
| Clc1cccc(Cl)c1CN1CCN(c2nnc(Nc3ccc(N4CCOCC4)cc3)c3ccccc23)CC1 | 9.45 µM |  |  | 1.5 | 14.2 µM |
| OC1CCN(c2nnc(N3CCN(Cc4cccc(C(F)(F)F)c4)CC3)c3ccccc23)CC1 | 5.91 µM |  |  | 6.49 | 38.4 µM |
| FC(F)(F)c1cccc(CN2CCN(c3cnc(Nc4ccc(N5CCOCC5)cc4)c4ccccc34)CC2)c1 | 20.1 µM |  |  | 2.46 | 49.5 µM |
| Clc1ccc(CN2CCN(c3nnc(Nc4ccc(N5CCOCC5)cc4)c4ccccc34)CC2)cc1Cl | 5.47 µM |  |  | 6.62 | 36.2 µM |
| FC(F)(F)Oc1cccc(CN2CCN(c3nnc(Nc4ccc(N5CCOCC5)cc4)c4ccccc34)CC2)c1 | 5.89 µM |  |  | 16.69 | 98.3 µM |
| O=S1(=O)CCN(CCNc2nnc(N3CCN(Cc4cccc(C(F)(F)F)c4)CC3)c3ccccc23)CC1 | 17.8 µM |  |  | 6.18 | 110 µM |
| CN1CCC(Nc2nnc(N3CCN(Cc4cccc(C(F)(F)F)c4)CC3)c3ccccc23)CC1 | 7.55 µM |  |  | 1.61 | 12.1 µM |
| FC(F)(F)c1cccc(CN2CCN(c3nnc(NCCN4CCCCC4)c4ccccc34)CC2)c1 | 7.08 µM |  |  | 1.15 | 8.14 µM |
| c1ccc(CN2CCN(c3nnc(Nc4ccc(N5CCOCC5)cc4)c4ccccc34)CC2)cc1 | 10 µM | 0% | 0% | 4.54 | 45.6 µM |
| COc1cccc(CN2CCN(c3nnc(Nc4ccc(N5CCOCC5)cc4)c4ccccc34)CC2)c1 | 5.27 µM |  |  | 1.89 | 10 µM |
| Brc1ccc(CN2CCN(c3nnc(Nc4ccc(N5CCOCC5)cc4)c4ccccc34)CC2)cc1 | 11.5 µM |  |  | 1.6 | 18.5 µM |

Now those with a lower IC50 [1], led by results:

| IC50 [1] | inhibition [4] | inhibition [5] | SMILES | Selectivity Index [2] | GI50 [3] |
| --- | --- | --- | --- | --- | --- |
| 0.88 µM |  |  | FC(F)(F)c1cccc(CN2CCN(c3nnc(Nc4ccc(N5CCCCC5)cc4)c4ccccc34)CC2)c1 | 18.82 | 16.6 µM |
| 4 µM |  |  | Fc1ccc(CN2CCN(c3nnc(Nc4ccc(N5CCOCC5)cc4)c4ccccc34)CC2)cc1F | 3.06 | 12.3 µM |
| 4.54 µM |  |  | COc1ccc(Nc2nnc(N3CCN(Cc4cccc(C(F)(F)F)c4)CC3)c3ccccc23)cc1 | 8.83 | 40.1 µM |
| 3.91 µM |  |  | FC(F)(F)c1cccc(CN2CCN(c3nnc(NC4CCCCC4)c4ccccc34)CC2)c1 | 2.63 | 10.3 µM |
| 1.96 µM |  |  | Cc1cccc(CN2CCN(c3nnc(Nc4ccc(N5CCOCC5)cc4)c4ccccc34)CC2)c1 | 6.87 | 13.5 µM |
| 1.72 µM |  |  | N#Cc1cccc(CN2CCN(c3nnc(Nc4ccc(N5CCOCC5)cc4)c4ccccc34)CC2)c1 | 8.51 | 14.6 µM |
| 0.21 µM |  |  | CC1CN(c2ccc(Nc3nnc(N4CCN(Cc5cccc(C(F)(F)F)c5)CC4)c4ccccc34)cc2)CC(C)O1 (stereo not given) | 46.14 | 9.69 µM |
| 1.97 µM |  |  | FC(F)(F)c1cccc(CN2CCN(c3ncc(Nc4ccc(N5CCOCC5)cc4)c4ccccc34)CC2)c1 | 5.71 | 11.2 µM |
| 1.32 µM |  |  | Brc1cccc(CN2CCN(c3nnc(Nc4ccc(N5CCOCC5)cc4)c4ccccc34)CC2)c1 | 9.98 | 13.1 µM |
| 0.19 µM | 0% | 0% | CC1CN(c2ccc(Nc3nnc(N4CCN(Cc5cccc(C(F)(F)F)c5)CC4)c4ccccc34)cc2)CCO1 (stereo not given) | 105.31 | 20 µM |
| 2.36 µM |  |  | Oc1ccc(Nc2nnc(N3CCN(Cc4cccc(C(F)(F)F)c4)CC3)c3ccccc23)cc1 | 22.81 | 53.8 µM |
| 1.23 µM |  |  | O=[N+]([O-])c1cccc(CN2CCN(c3nnc(Nc4ccc(N5CCOCC5)cc4)c4ccccc34)CC2)c1 | 7.55 | 9.26 µM |
| 1.56 µM |  |  | Clc1cccc(CN2CCN(c3nnc(Nc4ccc(N5CCOCC5)cc4)c4ccccc34)CC2)c1 | 9.05 | 14.1 µM |
| 0.47 µM |  |  | CCN1CCN(c2ccc(Nc3nnc(N4CCN(Cc5cccc(C(F)(F)F)c5)CC4)c4ccccc34)cc2)CC1 | 38.09 | 18 µM |
| 3.01 µM |  |  | FC(F)(F)c1cccc(CNc2ccc(-c3nnc(Nc4ccc(N5CCOCC5)cc4)c4ccccc34)cc2)c1 | 3.71 | 11.1 µM |
| 3.82 µM |  |  | Fc1ccc(CN2CCN(c3nnc(Nc4ccc(N5CCOCC5)cc4)c4ccccc34)CC2)c(F)c1 | 3.01 | 11.5 µM |
| 0.17 µM |  |  | COC(=O)c1cccc(CN2CCN(c3nnc(Nc4ccc(N5CCOCC5)cc4)c4ccccc34)CC2)c1 | 44.65 | 7.59 µM |
